# In BindingDB's records for doi:10.1016/j.bmc.2016.09.019 (Florida A&M University, 2016):
# Tests used:
# Histamine H1 receptor = Histamine H1 receptor (Homo sapiens, UniProt P35367); assay: Displacement of [3H]-pyrilamine from human histamine H1 receptor by liquid scintillation counting method
# How it was run: (§1)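 Binding assays run by the NIMH Psychoactive Drug Screening Program (PDSP) using its previously reported methods and radioligands. Affinity is given as Ki.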
# [1] = target: T1, 5-hydroxytryptamine receptor 2C (Homo sapiens, UniProt P28335); assay: Displacement of [3H]-mesulergine from human 5-HT2C receptor by liquid scintillation counting method; how it was run: as §1
# T1 sequence (P28335 whole entry): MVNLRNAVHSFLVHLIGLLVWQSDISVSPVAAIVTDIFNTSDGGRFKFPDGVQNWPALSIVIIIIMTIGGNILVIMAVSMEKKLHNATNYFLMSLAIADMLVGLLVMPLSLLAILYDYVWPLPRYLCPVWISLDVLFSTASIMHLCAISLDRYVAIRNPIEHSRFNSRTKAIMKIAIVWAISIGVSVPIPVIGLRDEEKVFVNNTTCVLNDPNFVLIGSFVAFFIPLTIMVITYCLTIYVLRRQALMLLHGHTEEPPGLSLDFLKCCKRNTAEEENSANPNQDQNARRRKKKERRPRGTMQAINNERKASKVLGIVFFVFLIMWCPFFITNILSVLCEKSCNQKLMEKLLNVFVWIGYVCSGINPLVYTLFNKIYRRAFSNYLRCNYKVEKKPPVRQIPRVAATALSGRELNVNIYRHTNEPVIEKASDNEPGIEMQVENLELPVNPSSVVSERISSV
# [2] = target: 5-hydroxytryptamine receptor 7 (Homo sapiens, UniProt P34969); assay: Displacement of [3H]-LSD from human 5-HT7 receptor by liquid scintillation counting method
# Sequence of 5-hydroxytryptamine receptor 7 (P34969 whole entry): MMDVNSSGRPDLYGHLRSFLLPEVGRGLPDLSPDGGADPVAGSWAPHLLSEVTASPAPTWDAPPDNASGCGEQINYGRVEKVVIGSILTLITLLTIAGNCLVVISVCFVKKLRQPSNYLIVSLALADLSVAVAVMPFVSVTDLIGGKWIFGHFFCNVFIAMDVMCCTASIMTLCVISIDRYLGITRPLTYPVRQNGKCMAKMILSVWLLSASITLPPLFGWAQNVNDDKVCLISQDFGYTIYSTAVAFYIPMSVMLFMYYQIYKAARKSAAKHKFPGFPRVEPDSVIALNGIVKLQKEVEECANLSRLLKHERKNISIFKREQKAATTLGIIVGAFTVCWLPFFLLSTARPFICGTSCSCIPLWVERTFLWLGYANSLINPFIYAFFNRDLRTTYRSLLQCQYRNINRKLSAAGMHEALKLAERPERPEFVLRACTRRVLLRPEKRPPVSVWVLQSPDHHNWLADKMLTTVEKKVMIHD
# Sequence of Histamine H1 receptor (P35367 whole entry): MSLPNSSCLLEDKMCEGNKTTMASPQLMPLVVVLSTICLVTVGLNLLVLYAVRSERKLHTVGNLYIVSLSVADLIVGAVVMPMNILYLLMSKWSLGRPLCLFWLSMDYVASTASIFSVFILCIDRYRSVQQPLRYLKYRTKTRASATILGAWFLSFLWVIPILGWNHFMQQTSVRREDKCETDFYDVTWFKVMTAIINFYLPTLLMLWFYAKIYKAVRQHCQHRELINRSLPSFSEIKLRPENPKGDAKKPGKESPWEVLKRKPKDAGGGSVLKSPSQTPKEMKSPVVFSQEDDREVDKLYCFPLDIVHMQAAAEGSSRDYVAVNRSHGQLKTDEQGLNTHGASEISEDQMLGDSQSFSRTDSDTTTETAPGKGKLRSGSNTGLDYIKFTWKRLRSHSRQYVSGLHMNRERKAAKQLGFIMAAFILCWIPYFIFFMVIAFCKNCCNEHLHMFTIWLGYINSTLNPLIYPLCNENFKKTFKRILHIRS
structure (smiles),measurement,setting,value
Clc1ccc(C(=[C][C][C]N2[C][C]c3ccccc3[C]2)c2ccc(Cl)cc2)cc1,Ki,Histamine H1 receptor,1000 nM
same,Ki,[1],2040 nM
same,Ki,[2],501 nM
